In one assay the target is P3 purinoceptor. Description: Binding activity was evaluated on P3 purinoceptor-like protein from rat brain membranes by using [3H]NECA (40 nM). A digest of the protocol: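 Partially purified P3LP: rat brain membranes solubilized in CHAPS, then hydroxylapatite chromatography; A1, A2A, A2B and A3 adenosine receptors and adenotin absent from the preparation.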
The target in assay [1] is T1, Adenosine receptor A3 (Rattus norvegicus) (UniProt P28647).
T1 sequence (whole entry): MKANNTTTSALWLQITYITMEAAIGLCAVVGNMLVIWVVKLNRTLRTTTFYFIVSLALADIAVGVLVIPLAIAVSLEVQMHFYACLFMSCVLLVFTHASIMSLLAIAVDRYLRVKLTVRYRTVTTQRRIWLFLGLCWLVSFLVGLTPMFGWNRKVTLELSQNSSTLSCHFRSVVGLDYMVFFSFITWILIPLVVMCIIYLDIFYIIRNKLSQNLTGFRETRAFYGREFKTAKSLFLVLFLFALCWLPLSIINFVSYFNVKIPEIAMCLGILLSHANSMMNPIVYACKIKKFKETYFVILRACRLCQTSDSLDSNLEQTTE
As to the kind of experiment: Inhibition of [125I]AB-MECA (0.15 nM) binding to Adenosine A3 receptor of RBL-2H3 cell membranes; No inhibition at 10 uM. In kind it is cell-based.

In a further assay the target is T2, Adenosine receptor A1 (Rattus norvegicus, UniProt P25099).
T2 sequence (P25099 whole entry): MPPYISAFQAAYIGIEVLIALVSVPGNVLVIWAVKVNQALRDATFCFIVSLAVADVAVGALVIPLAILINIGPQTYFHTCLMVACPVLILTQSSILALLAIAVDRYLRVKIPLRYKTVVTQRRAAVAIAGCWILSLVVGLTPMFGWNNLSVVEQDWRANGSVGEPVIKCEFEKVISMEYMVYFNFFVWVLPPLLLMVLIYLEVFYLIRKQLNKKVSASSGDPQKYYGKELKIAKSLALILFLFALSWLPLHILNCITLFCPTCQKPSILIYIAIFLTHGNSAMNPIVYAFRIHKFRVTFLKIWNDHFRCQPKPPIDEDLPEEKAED
As to the kind of experiment: Inhibition of [3H]- DPCPX binding to Adenosine A1 receptor ofrat brain membranes.

Assay [2] deals with Adenosine receptor A2a (Rattus norvegicus) (UniProt P30543). The settings on record: Membrane, 100 uM.
For assay [3], the target named is T3, Adenosine receptor A2b (Rattus norvegicus) (UniProt P29276).
T3 sequence (whole entry): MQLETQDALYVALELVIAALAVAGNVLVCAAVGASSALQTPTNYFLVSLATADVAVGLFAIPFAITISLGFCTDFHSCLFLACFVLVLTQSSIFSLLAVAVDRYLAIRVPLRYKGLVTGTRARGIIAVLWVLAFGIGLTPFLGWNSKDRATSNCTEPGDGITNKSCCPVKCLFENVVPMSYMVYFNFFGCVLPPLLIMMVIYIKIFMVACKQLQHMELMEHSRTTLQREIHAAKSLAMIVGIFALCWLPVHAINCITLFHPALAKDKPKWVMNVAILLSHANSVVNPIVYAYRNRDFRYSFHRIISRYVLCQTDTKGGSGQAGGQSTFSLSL
Description: Activity against Adenosine A2B receptor as cAMP production in VA-13 cells; No inhibition at 100 uM. In kind it is functional, cell-based. On the technique in general: Cyclic AMP is a second messenger, typically raised through Gs and lowered through Gi signalling.

Assay [4] addresses T1, Adenosine receptor A3 (Rattus norvegicus). As to the kind of experiment: Inhibition of [125I]AB-MECA (0.15 nM) binding to Adenosine A3 receptor of RBL-2H3 cell membranes; No inhibition at 10 uM.
In assay [5] the target is T4, Adenosine receptor A1 (Rattus norvegicus) (UniProt P25099).
T4 sequence (whole entry): T2 sequence (P25099 whole entry)
As to the kind of experiment: Inhibition of [3H]- DPCPX binding to Adenosine A1 receptor of rat brain membranes at 10 uM. In kind it is cell membranes. The note with it: Membrane. A digest of the protocol:
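Rat brain membranes labelled with [3H]DPCPX (2 nM) to measure A1 receptor binding; test compound displacement read as percent inhibition at a single concentration.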

Molecules are shown by their SMILES. The source made the active and inactive calls. No cut-off for these calls is given here.

Adenosine receptor A2a (Rattus norvegicus), sequence (P30543 whole entry): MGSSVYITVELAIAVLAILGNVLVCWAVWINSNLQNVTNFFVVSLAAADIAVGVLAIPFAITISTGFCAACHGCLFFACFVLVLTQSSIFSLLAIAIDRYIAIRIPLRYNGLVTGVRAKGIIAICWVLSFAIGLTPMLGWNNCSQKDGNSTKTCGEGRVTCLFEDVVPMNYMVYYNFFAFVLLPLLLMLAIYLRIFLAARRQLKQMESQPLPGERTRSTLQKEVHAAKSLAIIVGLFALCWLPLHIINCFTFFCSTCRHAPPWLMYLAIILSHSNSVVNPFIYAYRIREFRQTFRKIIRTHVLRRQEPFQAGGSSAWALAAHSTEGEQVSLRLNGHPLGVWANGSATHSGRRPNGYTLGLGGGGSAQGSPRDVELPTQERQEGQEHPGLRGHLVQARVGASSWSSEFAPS

On to `C#C[C@H]1OC(n2cnc3c(N)ncnc32)[C@H](O)[C@@H]1O` (stereo not given in full), for which, at P3 purinoceptor, the affinity corresponds to a Ki of 280 nM.

Turning to `[N-]=[N+]=NC[C@H]1OC(n2cnc3c(N)ncnc32)[C@H](O)[C@@H]1O` (stereo not given in full), at P3 purinoceptor, affinity was put at a Ki of 81 nM.

With `Nc1ncnc2c1ncn2C1O[C@H](CCl)[C@@H](O)[C@H]1O` (stereo not given in full), on P3 purinoceptor, the Ki (as a rule, a measure of affinity in units of concentration, obtained from inhibition or displacement) came to 84 nM. `CCNC(=O)[C@H]1O[C@@H](n2cnc3c(N)ncnc32)[C@H](O)[C@@H]1O` [NECA] yielded a Ki at P3 purinoceptor of 37 nM. As for `C#C[C@H](O)[C@H]1OC(n2cnc3c(N)ncnc32)[C@H](O)[C@@H]1O` (stereo not given in full), the inhibition – broadly, the relative decrease from the control value, in per cent – in assay [1] is “inactive”. Moreover, the Inhibition (usually how much of the control response was suppressed) at Adenosine receptor A1 was 33%. Further, in assay [2], the inhibition is 40%. On P3 purinoceptor, this molecule had a Ki of 19 nM. Molecule `NC(=O)[C@H]1OC(n2cnc3c(N)ncnc32)[C@H](O)[C@@H]1O` (stereo not given in full) showed a Ki on P3 purinoceptor of 64 nM. Same read-out and setting: then `CN(C)C(=O)[C@H]1OC(n2cnc3c(N)ncnc32)[C@H](O)[C@@H]1O` (stereo not given in full), with 21000 nM; and `CCCSC[C@H]1OC(n2cnc3c(N)ncnc32)[C@H](O)[C@@H]1O` (stereo not given in full), with 1100 nM. As for `C#C[C@@H](O)[C@H]1OC(n2cnc3c(N)ncnc32)[C@H](O)[C@@H]1O` (stereo not given in full), the inhibition entry in assay [3] and in assay [4] was “inactive” each time. The values for the inhibition in assay [5] and in assay [2] were 21% and 40%, respectively. This molecule had a Ki at P3 purinoceptor of 450 nM. For the molecule `CNC(=O)[C@H]1O[C@@H](n2cnc3c(N)ncnc32)[C@H](O)[C@@H]1O`, the Ki at P3 purinoceptor is 51 nM. Molecule `N#C[C@H]1OC(n2cnc3c(N)ncnc32)[C@H](O)[C@@H]1O` (stereo not given in full) yielded a Ki at P3 purinoceptor of 64 nM.

For the molecule `Nc1ncnc2c1ncn2C1O[C@H](CSc2ccccc2)[C@@H](O)[C@H]1O` (stereo not given in full), the affinity on P3 purinoceptor corresponds to a Ki of 54 nM. The same measure, in the same setting: then `Nc1ncnc2c1ncn2C1O[C@H](CSCc2ccccc2)[C@@H](O)[C@H]1O` (stereo not given in full), with 70 nM.

The values above are taken from ChEMBL document CHEMBL1131028, “Nucleosides and nucleotides. 177. 9-(6,7-dideoxy-beta-D-allo-hept-5- ynofuranosyl)adenine: a selective and potent ligand for P3 purinoceptor-like protein” (J Med Chem, 1998).
